# Screening results: PubChem BioAssay, several laboratories
# Compounds with a hit are over-represented: about 3.4% of the library has one in this group of screens.
# MEKK3 PB1 HTS: modulators (inhibitors or enhancers) of MEK5 binding to human MEKK3 PB1 domain. Q99759. bead-based flow cytometry, Alexa488-MEK5 binding to MEKK3; actives lie on both sides; 0 = blocked by unlabeled MEK5, 100 = vehicle. binding response (% of control), % at 10 µM. actives 1.4% (n = 290,000);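 active means binding response more than 3 SD above or below the average of its plate-row segment, actives on both sides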;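 further: Alexa488 bead fluorescence after subtracting the streptavidin-only scavenger bead signal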
# Target sequence (Q99759 whole entry, looked up, the tested form may be a part): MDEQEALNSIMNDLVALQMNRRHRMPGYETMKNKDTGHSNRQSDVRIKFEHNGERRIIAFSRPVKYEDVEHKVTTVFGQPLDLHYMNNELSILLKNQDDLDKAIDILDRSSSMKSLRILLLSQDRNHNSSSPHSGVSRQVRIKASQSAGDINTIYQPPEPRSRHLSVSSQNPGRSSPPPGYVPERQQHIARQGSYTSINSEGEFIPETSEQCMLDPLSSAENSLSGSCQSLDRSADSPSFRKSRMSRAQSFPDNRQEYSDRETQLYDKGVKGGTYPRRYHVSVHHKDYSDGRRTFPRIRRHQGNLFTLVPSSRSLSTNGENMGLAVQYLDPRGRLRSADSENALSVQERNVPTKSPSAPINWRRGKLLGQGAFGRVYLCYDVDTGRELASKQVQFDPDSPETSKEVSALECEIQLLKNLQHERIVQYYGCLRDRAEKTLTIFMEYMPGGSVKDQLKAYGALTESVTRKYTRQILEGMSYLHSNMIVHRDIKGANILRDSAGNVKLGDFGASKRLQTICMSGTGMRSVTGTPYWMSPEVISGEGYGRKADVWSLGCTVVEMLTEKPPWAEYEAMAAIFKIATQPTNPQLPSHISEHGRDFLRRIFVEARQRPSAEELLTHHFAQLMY
# MEKK2 mut-MEK5: signal of MEK5 binding to mutant human MEKK2 PB1 domain; bead flow cytometry, Alexa488-MEK5 binding to MEKK2 mutant; actives 0.35% (n = 290,000); percent response, % at 10 µM; in the data active means percent response above about 24%, passing the limit was not always enough
# MEKK2 WT-MEK5: raises or lowers MEK5 binding to wildtype human MEKK2 PB1 domain. Q9Y2U5. bead flow cytometry, Alexa488-MEK5 binding to MEKK2 WT; actives lie on both sides. binding response (% of control), % at 10 µM. actives 1.1% (n = 290,000); in the data active means binding response below about 67% or above about 130%
# VIM-2 inh: blocks Pseudomonas aeruginosa VIM-2 metallo-beta-lactamase | purified VIM-2, nitrocefin hydrolysis, epi-absorbance fluorescence | inhibition, % at 5.6 µM | actives 0.89% (n = 290,000) | AID 1527;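 active means inhibition above the mean of all tested compounds plus 3 SD, cutoff set per screening run, cut at about 7.5% in these data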;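 further: red hydrolysis product quenches plate fluorescence so inhibitors raise well fluorescence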
# IMP-1 inhibitor: blocks Pseudomonas aeruginosa IMP-1 metallo-beta-lactamase; purified IMP-1, nitrocefin hydrolysis, epi-absorbance fluorescence; inhibition, % at 5.6 µM; actives 0.45% (n = 290,000);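 active means inhibition above the mean plus 3 SD of all compounds in the same screening run, cut at about 4.5% in these data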
#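 System: purified IMP-1 / Input: IMP-1 dispensed at 0.2 nM / Medium: 50 mM HEPES pH 7.1, 50 µM ZnSO4, 0.05% Brij 35 / Timing: 15 min enzyme–compound preincubation, then 25 min nitrocefin reaction, 25 °C / Technique: plate fluorescence quenching by hydrolysis product, ex 480/em 530 nm / Repeats: singlicate testing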
# Numbers stand for hits; i = inactive; nt = no result shown; [ ] = dose if it differs, or a comment.
SMILES,MEKK3 PB1 HTS,MEKK2 mut-MEK5,MEKK2 WT-MEK5,VIM-2 inh,IMP-1 inhibitor
Cc1csc2ncc(C(=O)NCCc3ccccc3)c(=O)n12,i,i,i,i,i
Cc1ccc(NC(=O)Cn2cncc2-c2ccc([N+](=O)[O-])cc2)cc1C,nt,nt,nt,i,12
COc1ccc(C2=CSC3=NCCN23)cc1OC,i,i,i,9.0,i
O=C(Nc1cccc(-c2cccc(F)c2)c1)C1CCN(CC2CCOC2)CC1 (stereo not drawn),i,i,i,i,i
CCOC(=O)CSc1ccc2nnc(-c3cccs3)n2n1,i,i,i,i,i
COc1cccc(-c2nc(C(=O)NCCCN3CCOCC3)cc3c2[nH]c2ccccc23)c1,i,i,i,8.2,i
COc1cccc(CNC(=S)Nc2cc(C)cc(C)c2)c1,i,i,i,i,i
O=C(NCCc1c[nH]c2ccccc12)c1ccc(F)cc1F,i,i,i,i,i
CCOC(=O)c1c(NC(=O)COc2ccccc2C#N)sc2c1CC(C)(C)NC2(C)C,i,i,134,i,i
Cc1ncc(CO)c2c1Oc1nc(-c3ccccc3)nc(SCC(=O)N(C)c3ccccc3)c1C2,i,i,i,i,7.9
Cc1ccc(O)c(NC(=O)c2cc(-c3ccc(F)cc3)on2)c1,i,i,i,i,i
C=C(C(=O)O)C(CCCCCC)C(=O)O (stereo not drawn),i,i,i,i,14
O=C(O)c1cccc(CSc2nnc(-c3ccco3)o2)c1,i,i,i,i,i
COc1ccc(C(=O)N2C(=O)c3ccc(N)cc3C2=O)cc1,i,i,i,i,7.7
O=C(NCc1ccco1)c1cnn2c(C(F)(F)F)cc(-c3ccccc3)nc12,i,i,i,i,i
COc1cc(OC)c2c(C)cc(=O)oc2c1,i,i,i,i,4.9
CN(C)CCCNc1nc(-c2ccccc2)nc2ccccc12,i,i,i,i,i
CCC(=O)NCCn1c(C)cc2ccccc21,i,i,i,i,i
O=C(O)CCCNc1cc(N2CCC3(CC2)OCCO3)c2noc3c2c1C(=O)c1ccccc1-3,nt,nt,nt,i,i
CCOc1cc(CN2CCCC(C(=O)c3cccc(C(F)(F)F)c3)C2)ccc1O (stereo not drawn),i,i,i,i,i
Fc1ccc(CNC(=S)Nc2cccc(Cl)c2)cc1,i,i,i,i,i
CC1CCCCN1C/C=C/c1ccccc1[N+](=O)[O-] (stereo not drawn),i,i,i,i,i
CCOC(=O)c1ccccc1NC(=O)COC(=O)C(CC(C)C)NC(N)=O (stereo not drawn),i,i,i,i,i
Cc1nnc(SCc2ccccc2Cl)n(N)c1=O,i,i,i,i,i
Cn1c(SCC(=O)N/N=C/c2cccs2)nc2ccccc21,i,i,i,i,i
SMILES,MEKK3 PB1 HTS,MEKK2 mut-MEK5,MEKK2 WT-MEK5,VIM-2 inh,IMP-1 inhibitor
O=C(CN1C(=O)/C(=C2\SC(=S)N(CCS(=O)(=O)O)C2=O)c2ccccc21)Nc1cccc(Br)c1,i,i,i,i,12.7
Fc1ccccc1CNc1nc(-c2cccnc2)nc2ccccc12,i,31,21[inhibitor],i,i
CCOC(=O)c1c(NC(=O)CCS(=O)(=O)c2ccccc2)sc2c1CC(C)(C)NC2(C)C,i,i,i,i,i
O=C(Nc1ccc(N2CCOCC2)c(Cl)c1)c1cccnc1,i,i,i,i,i
O=C(CN1CCC(NC(=O)c2ccccc2F)CC1)NCc1ccc(F)cc1,i,i,i,i,i
O=C(/C=C/c1cccc([N+](=O)[O-])c1)N1CCOCC1,i,i,i,i,i
Cc1cc(C)c2cc(C(=O)N3CCC(C(=O)c4ccc(F)cc4)CC3)[nH]c2c1,i,i,i,i,4.5
Cc1cnc(C(=O)OCC(=O)N(C(C)C)C(C)C)cn1,i,i,i,i,5.4
COC(=O)Cn1ncn2cccc2c1=O,i,i,i,i,i
CCOc1ccc(/C=C2/Sc3ccc(C(=O)NCC4CCCO4)cc3N(C)C2=O)cc1OC (stereo not drawn),i,i,i,8.6,i
COc1ccccc1NC(=O)CSc1ccc2nnc(-c3cccnc3)n2n1,i,i,i,i,i
Cc1cccc2c1c1ccc3c(c1n2C)C(=O)C=CC3=O,i,i,i,i,5.2
CCCN1C(=O)/C(=C/c2ccc(C)s2)SC1=Nc1ccc(OC)cc1,i,i,i,i,i
CCOc1ccc2nc(SCC(=O)NC(=O)NCc3ccco3)sc2c1,i,i,i,i,i
O=C(O)CCCNc1cc(N2CCN(C(=O)c3ccco3)CC2)c2noc3c2c1C(=O)c1ccccc1-3,67[inhibitor],i,60[inhibitor],i,8.2
